Measured values published in ChEMBL document CHEMBL4715704, “Design, synthesis and biological evaluation of novel L-ascorbic acid-conjugated pentacyclic triterpene derivatives as potential influenza virus entry inhibitors” (Eur J Med Chem, 2016).
Active and inactive are the calls of the source. The calls are words filed in the database; no cut-off is given here.

What was measured:
[1] = Binding affinity to recombinant influenza A virus A hemagglutinin by SPR assay
Method in brief: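 SPR used HA immobilized to about 16,000 RU. Compounds were injected as analytes at various concentrations in PBS-P running buffer (10 mM phosphate, 2.7 mM KCl, 137 mM NaCl, 0.05% P20, pH 4.5). Flow was 30 µL/min, with 60 s contact and 60 s dissociation, giving KD.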

Influenza A virus [2] = assay: Antiviral activity against Influenza A virus A/WSN/33(H1N1) infected in MDCK cells assessed as s reduction in cytopathic effect after 40 hrs incubation by CellTiter-Glo assay; type: functional, organism-based; settings: A/WSN/1933(H1N1)
Method in brief: (§1)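 MDCK cells seeded in 96-well plates and grown overnight, then infected with A/WSN/33 (H1N1) at MOI 0.1. Cells were kept in DMEM with 1% FBS, test compound, 2 µg/mL TPCK-trypsin and 1% DMSO final. After 40 h, cell viability was read by CellTiter-Glo luminescence to measure CPE reduction.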

Influenza A virus [3] = assay: Antiviral activity against Influenza A virus A/WSN/33(H1N1) infected in MDCK cells assessed as s reduction in cytopathic effect after 40 hrs incubation by CellTiter-Glo assay relative to control; type: functional, A/WSN/1933(H1N1); method in brief: as §1
[4] = Cytotoxicity against MDCK cells after 40 hrs incubation by CellTiter-Glo assay; type: cell-based, Canis lupus familiaris; settings: dog
Method in brief: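 Uninfected MDCK cells were grown overnight in 96-well plates in 1% FBS medium. They were exposed to increasing compound concentrations for 40 h, and viability was read by CellTiter-Glo luminescence.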

Influenza A virus [5] = assay: Antiviral activity against Influenza A virus A/WSN/33(H1N1)) infected in MDCK cells assessed as suppression of virion assembly and release after 8 to 10 hrs post infection by time of addition assay; type: functional, organism-based; settings: A/WSN/1933(H1N1), time 8-10 hrs
Method in brief: (§2)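 Cells were seeded in 6-well plates at 5 × 10^5 per well 24 h before infection and kept at 37 °C, 5% CO2. They were infected with WSN at MOI 1. Compound was present during 0-10, 0-2, 2-5, 5-8 or 8-10 h post infection. Lysates were Western-blotted for viral NP, with GAPDH probed and DMSO as control.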

Influenza A virus [6] = assay: Antiviral activity against Influenza A virus A/WSN/33(H1N1)) infected in MDCK cells assessed as inhibition rate at 50 uM by co-treatment assay; type: functional, A/WSN/1933(H1N1); set-up: scale not given: the % may be the effect or the level left
Influenza A virus [7] = assay: Antiviral activity against Influenza A virus A/WSN/33(H1N1)) infected in MDCK cells assessed as suppression of viral genome translation after 8 to 10 hrs post infection by time of addition assay; type: functional, organism-based; settings: A/WSN/1933(H1N1), time 8-10 hrs; method in brief: as §2
Influenza A virus [8] = assay: Antiviral activity against Influenza A virus A/WSN/33(H1N1)) infected in MDCK cells assessed as inhibition rate by pretreated virus at 50 uM; type: functional, A/WSN/1933(H1N1); set-up: scale not given: the % may be the effect or the level left
Red blood cell = assay: Inhibition of hemagglutinin in Influenza A virus A/WSN/33(H1N1)) assessed as reduction in virus-induced agglutination of chicken red blood cells pretreated for 1 hr followed by further incubated for 1 hr; type: cell-based; settings: Influenza A virus (A/WSN/1933(H1N1))
Method in brief: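 Haemagglutination inhibition: compound was 3-fold serially diluted in saline and mixed with an equal volume of WSN virus (2 HA units) in V-bottom wells. Freshly prepared chicken RBC (1% v/v in saline) were added and incubated at room temperature. cRBC aggregation was scored visually, with anti-HA antibody as comparator.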

Influenza A virus [9] = assay: Antiviral activity against Influenza A virus A/WSN/33(H1N1)) infected in MDCK cells assessed as inhibition of virus infection at early stage after 2 hrs post infection by time of addition assay; type: functional, organism-based; settings: A/WSN/1933(H1N1); method in brief: as §2
Influenza A virus [10] = assay: Antiviral activity against Influenza A virus A/WSN/33(H1N1)) infected in MDCK cells assessed as suppression of viral genome replication after 8 to 10 hrs post infection by time of addition assay; type: functional, organism-based; settings: A/WSN/1933(H1N1), time 8-10 hrs; method in brief: as §2

| Structure (SMILES) | EC50 (Influenza A virus [2]) | inhibition (INH) (Influenza A virus [3]) | CC50 at 40 h [4] | other results |
| --- | --- | --- | --- | --- |
| C=C(C)[C@@H]1CC[C@]2(C(=O)NCc3cn(C[C@H](O)[C@H]4OC(=O)C(O)=C4O)nn3)CC[C@]3(C)[C@H](CC[C@@H]4[C@@]5(C)CC[C@H](O)C(C)(C)[C@@H]5CC[C@]43C)[C@@H]12 | 41.3 µM | 93.1% | > 200 µM | Kd [1]: 8.04 µM |
| COC1=C(OC)[C@@H]([C@@H](O)Cn2cc(CNC(=O)[C@]34CCC(C)(C)C[C@H]3C3=CC[C@@H]5[C@@]6(C)CC[C@H](O)C(C)(C)[C@@H]6CC[C@@]5(C)[C@]3(C)C[C@H]4O)nn2)OC1=O |  |  | 5.6 µM |  |
| CC1(C)CC[C@]2(C(=O)NCc3cn(C[C@H](O)[C@H]4OC(=O)C(OCc5ccccc5)=C4OCc4ccccc4)nn3)[C@H](O)C[C@]3(C)C(=CC[C@@H]4[C@@]5(C)CC[C@H](O)C(C)(C)[C@@H]5CC[C@]43C)[C@@H]2C1 | 56.6 µM | 87% | > 200 µM |  |
| CCOC(=O)C1=C[C@@H](OC(CC)CC)[C@H](NC(C)=O)[C@@H](N)C1.O=P(O)(O)O [OSELTAMIVIR PHOSPHATE] | 12.5 µM | 86.5% | > 200 µM |  |
| CC1(C)CC[C@]2(C(=O)NCc3cn(C[C@H](O)[C@H]4OC(=O)C(OCc5ccccc5)=C4OCc4ccccc4)nn3)CC[C@]3(C)C(=CC[C@@H]4[C@@]5(C)CC[C@H](O)C(C)(C)[C@@H]5CC[C@]43C)[C@@H]2C1 | 19.2 µM | 91.3% | > 200 µM |  |
| CC1(C)CC[C@]2(C(=O)NC[C@H](O)[C@H]3OC(=O)C(OCc4ccccc4)=C3OCc3ccccc3)CC[C@]3(C)C(=CC[C@@H]4[C@@]5(C)CC[C@H](O)C(C)(C)[C@@H]5CC[C@]43C)[C@@H]2C1 | 25.3 µM | 81.9% | > 200 µM |  |
| C[C@H]1[C@H](C)CC[C@]2(C(=O)NCc3cn(C[C@H](O)[C@H]4OC(=O)C(O)=C4O)nn3)[C@H](O)C[C@]3(C)C(=CC[C@@H]4[C@@]5(C)CC[C@H](O)C(C)(C)[C@@H]5CC[C@]43C)[C@H]12 |  |  | 41.1 µM |  |
| CC1(C)CC[C@]2(C(=O)NC[C@H](O)[C@H]3OC(=O)C(OCc4ccccc4)=C3OCc3ccccc3)[C@H](O)C[C@]3(C)C(=CC[C@@H]4[C@@]5(C)CC[C@H](O)C(C)(C)[C@@H]5CC[C@]43C)[C@@H]2C1 | 30.3 µM | 71.1% | > 200 µM |  |
| CC1(C)CC[C@]2(C(=O)NCc3cn(C[C@H](O)[C@H]4OC(=O)C(O)=C4O)nn3)[C@H](O)C[C@]3(C)C(=CC[C@@H]4[C@@]5(C)CC[C@H](O)C(C)(C)[C@@H]5CC[C@]43C)[C@@H]2C1 |  |  | 59.3 µM |  |
| C[C@H]1[C@H](C)CC[C@]2(C(=O)NCc3cn(C[C@H](O)[C@H]4OC(=O)C(OCc5ccccc5)=C4OCc4ccccc4)nn3)CC[C@]3(C)C(=CC[C@@H]4[C@@]5(C)CC[C@H](O)C(C)(C)[C@@H]5CC[C@]43C)[C@H]12 | 25.7 µM | 90.8% | > 200 µM |  |
| CC1(C)CC[C@]2(C(=O)NC[C@H](O)[C@H]3OC(=O)C(O)=C3O)[C@H](O)C[C@]3(C)C(=CC[C@@H]4[C@@]5(C)CC[C@H](O)C(C)(C)[C@@H]5CC[C@]43C)[C@@H]2C1 |  |  | 29.7 µM |  |
| CC(C)[C@@H]1CC[C@]2(C(=O)NC[C@H](O)[C@H]3OC(=O)C(O)=C3O)CC[C@]3(C)[C@H](CC[C@@H]4[C@@]5(C)CC[C@H](O)C(C)(C)[C@@H]5CC[C@]43C)[C@@H]12 | 35.6 µM | 84.4% | > 200 µM |  |
| CC1(C)CC[C@]2(C(=O)NC[C@H](O)[C@H]3OC(=O)C(O)=C3O)CC[C@]3(C)C(=CC[C@@H]4[C@@]5(C)CC[C@H](O)C(C)(C)[C@@H]5CC[C@]43C)[C@@H]2C1 |  |  | 41.9 µM |  |
| COC1=C(OC)[C@@H]([C@@H](O)Cn2cc(CNC(=O)[C@]34CCC(C)(C)C[C@H]3C3=CC[C@@H]5[C@@]6(C)CC[C@H](O)C(C)(C)[C@@H]6CC[C@@]5(C)[C@]3(C)CC4)nn2)OC1=O |  |  | 19.6 µM |  |
| CC1(C)CC[C@]2(C(=O)NCc3cn(C[C@H](O)[C@H]4OC(=O)C(O)=C4O)nn3)CC[C@]3(C)C(=CC[C@@H]4[C@@]5(C)CC[C@H](O)C(C)(C)[C@@H]5CC[C@]43C)[C@@H]2C1 |  |  | 46.8 µM |  |
| C=C(C)[C@@H]1CC[C@]2(C(=O)NCc3cn(C[C@H](O)[C@H]4OC(=O)C(OCc5ccccc5)=C4OCc4ccccc4)nn3)CC[C@]3(C)[C@H](CC[C@@H]4[C@@]5(C)CC[C@H](O)C(C)(C)[C@@H]5CC[C@]43C)[C@@H]12 | 8.7 µM | 89.6% | > 200 µM | Kd [1]: 3.76 µM; Activity (Influenza A virus [5]): Active; Activity (Influenza A virus [6]): 75%; Activity (Influenza A virus [7]): Active; Activity (Influenza A virus [8]): 87%; inhibition (Red blood cell): Dose-dependent effect; Activity (Influenza A virus [9]): Active; Activity (Influenza A virus [10]): Active |
| C=C(C)[C@@H]1CC[C@]2(C(=O)NC[C@H](O)[C@H]3OC(=O)C(OCc4ccccc4)=C3OCc3ccccc3)CC[C@]3(C)[C@H](CC[C@@H]4[C@@]5(C)CC[C@H](O)C(C)(C)[C@@H]5CC[C@]43C)[C@@H]12 | 23.7 µM | 89.6% | > 200 µM |  |
| C[C@H]1[C@H](C)CC[C@]2(C(=O)NC[C@H](O)[C@H]3OC(=O)C(OCc4ccccc4)=C3OCc3ccccc3)CC[C@]3(C)C(=CC[C@@H]4[C@@]5(C)CC[C@H](O)C(C)(C)[C@@H]5CC[C@]43C)[C@H]12 | 26.4 µM | 88.1% | > 200 µM |  |
| C=C(C)[C@@H]1CC[C@@]2(C(=O)NCc3cn(C[C@H](O)[C@H]4OC(=O)C(OC)=C4OC)nn3)[C@H]1[C@H]1CC[C@@H]3[C@@]4(C)CC[C@H](O)C(C)(C)[C@@H]4CC[C@@]3(C)[C@]1(C)C[C@H]2O |  |  | 43.9 µM |  |
| COC1=C(OC)[C@@H]([C@@H](O)Cn2cc(CNC(=O)[C@]34CC[C@@H](C)[C@H](C)[C@H]3C3=CC[C@@H]5[C@@]6(C)CC[C@H](O)C(C)(C)[C@@H]6CC[C@@]5(C)[C@]3(C)C[C@H]4O)nn2)OC1=O |  |  | 52.5 µM |  |
